According to ChEMBL document CHEMBL1140751, “Novel sst5-selective somatostatin dicarba-analogues: synthesis and conformation-affinity relationships” (J Med Chem, 2008):
Numbered stars: 1 amine (or outer) side, 2 acyl side, 3 side chain; on linkers, the order of the positions; unused ones are H or OH. Bridge positions count the residues as written; N and C are the ends. Square brackets hold non-standard residues; d marks the D form. Peptide text beside a SMILES is read from it. Phe(Nα-(CH2)3CO) = O=C([C@H](Cc1ccccc1)N(CCCC(=O)[*:3])[*:1])[*:2]; N(2-aminoethyl)Phe = O=C([C@H](Cc1ccccc1)N(CCN[*:3])[*:1])[*:2]

Key:
[1] = biological target: Somatostatin receptor type 1 (Homo sapiens, UniProt P30872); assay: Displacement of [125I](Leu8,D-Trp22,Tyr25)-SRIF28 from human sst1 receptor
Outline: (§1)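 Membranes came from CHO-K1 and CCL39 cells stably expressing the human sst1–sst5 receptors. Receptor autoradiography was performed on 20 µm pellet sections mounted on slides. IC50 was derived from signal quantified by computer-assisted image processing.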

[2] = biological target: Somatostatin receptor type 2 (Homo sapiens, UniProt P30874); assay: Displacement of [125I](Leu8,D-Trp22,Tyr25)-SRIF28 from human sst2 receptor; outline: as §1
[3] = biological target: Somatostatin receptor type 3 (Homo sapiens, UniProt P32745); assay: Displacement of [125I](Leu8,D-Trp22,Tyr25)-SRIF28 from human sst3 receptor; outline: as §1
[4] = biological target: Somatostatin receptor type 4 (Homo sapiens, UniProt P31391); assay: Displacement of [125I](Leu8,D-Trp22,Tyr25)-SRIF28 from human sst4 receptor; outline: as §1
[5] = biological target: T1, Somatostatin receptor type 5 (Homo sapiens, UniProt P35346); assay: Displacement of [125I](Leu8,D-Trp22,Tyr25)-SRIF28 from human sst5 receptor; outline: as §1
[6] = biological target: T1, Somatostatin receptor type 5; assay: Binding affinity to sst5 receptor

Chain of Somatostatin receptor type 3 (P32745 whole entry): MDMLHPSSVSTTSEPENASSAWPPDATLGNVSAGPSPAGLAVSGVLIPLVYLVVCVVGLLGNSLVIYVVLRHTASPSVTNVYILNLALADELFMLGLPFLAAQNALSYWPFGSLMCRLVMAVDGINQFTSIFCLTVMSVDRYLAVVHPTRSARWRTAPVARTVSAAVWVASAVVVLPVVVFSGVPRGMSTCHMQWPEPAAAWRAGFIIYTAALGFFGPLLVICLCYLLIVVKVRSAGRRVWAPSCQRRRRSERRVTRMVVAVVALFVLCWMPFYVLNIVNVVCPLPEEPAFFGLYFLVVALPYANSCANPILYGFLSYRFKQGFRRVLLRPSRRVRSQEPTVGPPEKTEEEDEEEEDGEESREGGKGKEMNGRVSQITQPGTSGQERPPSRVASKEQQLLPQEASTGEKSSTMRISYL
Chain of Somatostatin receptor type 4 (P31391 whole entry): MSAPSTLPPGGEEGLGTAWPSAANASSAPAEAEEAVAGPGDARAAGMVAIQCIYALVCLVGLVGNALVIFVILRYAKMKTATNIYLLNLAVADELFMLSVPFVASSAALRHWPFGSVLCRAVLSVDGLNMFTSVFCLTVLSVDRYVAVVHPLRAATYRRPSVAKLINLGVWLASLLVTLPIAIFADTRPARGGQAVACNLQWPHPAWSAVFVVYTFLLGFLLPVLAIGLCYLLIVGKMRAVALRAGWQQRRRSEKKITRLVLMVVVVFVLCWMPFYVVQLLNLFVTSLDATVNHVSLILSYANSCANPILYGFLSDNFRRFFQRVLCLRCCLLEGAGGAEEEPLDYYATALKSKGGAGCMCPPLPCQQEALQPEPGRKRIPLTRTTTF
Chain of Somatostatin receptor type 1 (P30872 whole entry): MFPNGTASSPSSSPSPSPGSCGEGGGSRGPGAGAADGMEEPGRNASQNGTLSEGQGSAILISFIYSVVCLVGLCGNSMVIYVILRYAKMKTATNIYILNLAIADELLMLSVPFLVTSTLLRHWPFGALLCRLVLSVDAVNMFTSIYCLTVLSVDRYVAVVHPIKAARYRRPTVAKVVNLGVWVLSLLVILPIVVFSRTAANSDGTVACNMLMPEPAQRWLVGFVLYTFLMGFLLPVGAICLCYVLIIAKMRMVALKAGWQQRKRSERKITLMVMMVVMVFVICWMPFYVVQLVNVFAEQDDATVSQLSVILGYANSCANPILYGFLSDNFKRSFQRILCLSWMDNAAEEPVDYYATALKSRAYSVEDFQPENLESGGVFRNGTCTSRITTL
T1 sequence (P35346 whole entry): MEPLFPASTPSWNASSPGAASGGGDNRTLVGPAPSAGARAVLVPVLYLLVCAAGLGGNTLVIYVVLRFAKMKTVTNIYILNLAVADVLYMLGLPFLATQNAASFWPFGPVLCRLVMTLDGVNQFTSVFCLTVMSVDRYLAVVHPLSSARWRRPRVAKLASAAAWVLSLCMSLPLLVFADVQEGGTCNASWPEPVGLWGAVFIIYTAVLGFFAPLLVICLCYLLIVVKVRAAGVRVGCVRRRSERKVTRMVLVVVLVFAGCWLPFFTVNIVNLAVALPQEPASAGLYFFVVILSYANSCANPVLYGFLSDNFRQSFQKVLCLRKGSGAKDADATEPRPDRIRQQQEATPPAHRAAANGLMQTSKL
Chain of Somatostatin receptor type 2 (P30874 whole entry): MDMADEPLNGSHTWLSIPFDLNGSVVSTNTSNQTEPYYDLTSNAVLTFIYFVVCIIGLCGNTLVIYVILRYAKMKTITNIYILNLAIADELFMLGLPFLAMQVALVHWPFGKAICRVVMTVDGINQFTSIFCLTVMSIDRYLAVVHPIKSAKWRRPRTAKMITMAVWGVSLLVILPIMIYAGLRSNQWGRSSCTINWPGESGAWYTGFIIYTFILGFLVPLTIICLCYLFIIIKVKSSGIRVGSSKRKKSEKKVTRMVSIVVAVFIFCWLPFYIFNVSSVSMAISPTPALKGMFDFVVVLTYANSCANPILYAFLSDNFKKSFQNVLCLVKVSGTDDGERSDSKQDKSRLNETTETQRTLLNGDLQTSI

`C[C@@H](O)[C@@H]1NC(=O)[C@H](CCCCN)NC(=O)[C@@H](Cc2c[nH]c3ccccc23)NC(=O)[C@H](Cc2ccccc2)NC(=O)[C@@H](NC(=O)[C@H](N)Cc2ccccc2)C/C=C\C[C@@H](C(=O)N[C@H](CO)[C@@H](C)O)NC1=O` gave an IC50 [1] of over 1000 nM, an IC50 [2] of 44 nM and an IC50 [3] of over 1000 nM. It also gave an IC50 [4] of 412 nM and an IC50 [5] of 28 nM.
For `C[C@H](N)COC(=O)[C@H](CCCCN)NC(=O)Cc1c(-c2ccc3ccccc3c2)[nH]c2c1ccc1ccccc12`, the IC50 [6] was 0.4 nM.
In the case of `C[C@@H](O)[C@@H](CO)NC(=O)[C@@H]1C/C=C\C[C@H](NC(=O)[C@H](N)Cc2ccccc2)C(=O)N[C@@H](Cc2ccccc2)C(=O)N[C@H](Cc2c[nH]c3ccccc23)C(=O)N[C@@H](CCCCN)C(=O)N[C@@H](Cc2ccccc2)C(=O)N1`, the IC50 [1] is reported as 961 nM, the IC50 [2] is reported as over 1000 nM and the IC50 [3] is reported as over 1000 nM. The IC50 [4] was 141 nM and the IC50 [5] was 206 nM.
Work on `C[C@@H](O)[C@@H]1NC(=O)[C@H](CCCCN)NC(=O)[C@@H](Cc2c[nH]c3ccccc23)NC(=O)[C@H](Cc2ccccc2)NC(=O)[C@@H](NC(=O)[C@H](N)Cc2ccccc2)CCCC[C@@H](C(=O)N[C@H](CO)[C@@H](C)O)NC1=O` yielded an IC50 [1] of over 1000 nM, an IC50 [2] of 49 nM and an IC50 [3] of over 1000 nM. It also gave an IC50 [4] of 214 nM and an IC50 [5] of 203 nM.
`CC(C)[C@@H]1NC(=O)[C@H](CCCCN)NC(=O)[C@@H](Cc2c[nH]c3ccccc23)NC(=O)[C@H](Cc2ccc(O)cc2)NC(=O)[C@H](Cc2ccccc2)NCCNC(=O)CCCN([C@@H](Cc2ccccc2)C(=O)N[C@H](C(N)=O)[C@@H](C)O)C1=O` (H-[N(2-aminoethyl)Phe]Y[dW]KV[Phe(Nα-(CH2)3CO)]T-NH2; lactam 1-6) was tested, and the IC50 [6] was 67 nM.
